Assay results of several laboratories.
Lines come from different studies, so protocols differ.
rep methyltransferase: Replicase polyprotein 1ab, methyltransferase (rep, Severe acute respiratory syndrome coronavirus 2, UniProt P0DTD1)
rep main protease: Replicase polyprotein 1ab, main protease (rep, Severe acute respiratory syndrome coronavirus 2, UniProt P0DTD1)

[H]/N=C(\N/C(=N/[H])NCCCCCCNC(=N)NC(=N)Nc1ccc(Cl)cc1)Nc1ccc(Cl)cc1  IC50 (rep methyltransferase; enzyme activity, inhibitor): 43.7 µM
CN1Cc2ccccc2[C@@H]2c3cccc4[nH]cc(c34)C[C@H]21  IC50 (rep main protease; enzyme activity, inhibitor): > 20 µM
COc1ccc(N(Cc2cc(Cl)cs2)C(=O)Cc2cncc3ccccc23)cc1  Kd (rep main protease; binding, MST): 1.5 µM
N=C(N)NN=C1C=CC(=NNC(N)=S)C=C1  IC50 (rep main protease; enzyme activity, inhibitor): 9.3 µM
COC(=O)c1c(NC(=O)c2cc3ccccc3o2)sc(C)c1C  IC50 (rep methyltransferase; enzyme activity, inhibitor): 22.8 µM
O=c1oc2cc(O)ccc2c2ccccc12  Kd (rep main protease; binding, SPR): 52.7 µM
COc1cc(-c2ccc(/N=N/c3ccc4c(S(=O)(=O)O)cc(S(=O)(=O)O)c(N)c4c3O)c(OC)c2)ccc1/N=N/c1ccc2c(S(=O)(=O)O)cc(S(=O)(=O)O)c(N)c2c1O  IC50 (rep main protease; enzyme activity, inhibitor): 9.82 µM
CCOC(=O)c1c(NC(=O)c2cc3ccccc3o2)sc(C)c1C  IC50 (rep methyltransferase; enzyme activity, inhibitor): 27.9 µM
CSc1ccc(N(Cc2cc(Cl)cs2)C(=O)Cc2cncc3ccccc23)cc1  Kd (rep main protease; binding, MST): 1.4 µM
